Measurements collected from several papers.
Lines come from different studies, so protocols differ.
PDE9A: High affinity cGMP-specific 3',5'-cyclic phosphodiesterase 9A (PDE9A, Homo sapiens, UniProt O76083)
PIKFYVE: 1-phosphatidylinositol 3-phosphate 5-kinase (PIKFYVE, Homo sapiens, UniProt Q9Y2I7)
PIK3CA: Phosphatidylinositol 4,5-bisphosphate 3-kinase catalytic subunit alpha isoform (PIK3CA, Homo sapiens, UniProt P42336)
CYP1A1: Cytochrome P450 1A1 (CYP1A1, Homo sapiens, UniProt P04798)
CELA1: Chymotrypsin-like elastase family member 1 (CELA1, Sus scrofa, UniProt P00772)
PTK6: Protein-tyrosine kinase 6 (PTK6, Homo sapiens, UniProt Q13882)
AVPR1A: Vasopressin V1a receptor (AVPR1A, Homo sapiens, UniProt P37288)
MAP2K1: Dual specificity mitogen-activated protein kinase kinase 1 (MAP2K1, Homo sapiens, UniProt Q02750)

Compound | target | assay | conditions | IC50 [µM]
COc1ccc(CNc2c(CO)cnc3c(C4CC4)cc(C#N)cc23)cn1 | PDE9A | enzyme activity, inhibitor | – | > 10
Nc1ncc2c(n1)-c1c([nH]c3ccc(C#CCCO)cc13)CCC2 | PIKFYVE | target engagement in cells, BRET | – | 0.04
O=C1NC(=S)S/C1=C\c1csc2ccc(Cl)cc12 | PIK3CA | enzyme activity, inhibitor, radiometric | – | 30
CC(C)=CCc1c(O)cc(O)c2c1O[C@H](c1ccc(O)cc1)CC2=O | CYP1A1 | enzyme activity, inhibitor, fluorescence | 15 min, pH 7.4 | 0.38
N#Cc1ccc(N2CCN(S(=O)(=O)c3ccc(F)cc3)CC2)cc1NCc1ccncc1 | ATP-sensitive inward rectifier potassium channel 1 (Homo sapiens, UniProt P48048) | ion flux, inhibitor | – | 7
C[C@@H]1O[C@@H](O[C@H]2[C@H](Oc3c(-c4ccc(O)cc4)oc4cc(O)cc(O)c4c3=O)O[C@H](CO[C@@H]3O[C@H](CO)[C@@H](O)[C@H](O)[C@H]3O)[C@@H](O)[C@@H]2O)[C@H](O)[C@H](O)[C@H]1O | Prostaglandin G/H synthase 2 (PTGS2, Ovis aries, UniProt P79208) | enzyme activity, inhibitor, absorbance | – | 44
CC(C)(C)c1c(O)ccc(/C=C2\SC(=S)NC2=O)c1C(C)(C)C | PIK3CA | enzyme activity, inhibitor, radiometric | – | 30
Cc1ccc(C(C)C)cc1NC(=O)COC(=O)/C=C/c1ccc(O)cc1 | CELA1 | enzyme activity, inhibitor, absorbance | – | 23.3
CNC(=O)c1cc2c(Oc3ccc(NC(=O)C4(C(=O)Nc5ccc(F)cc5)CC4)cc3)ccnc2cc1OC | PTK6 | enzyme activity, inhibitor, radiometric | – | 0.025
C/C=C1\NC(=O)[C@H](C)NC(=O)[C@@H](NC(=O)[C@@H](Cc2ccc(O)cc2)NC(=O)[C@@H](NC(=O)/C(C)=C/C)C(C)C)[C@@H](C)OC(=O)[C@H](Cc2ccccc2)NC(=O)[C@@H](CCC(=O)O)NC1=O | CELA1 | enzyme activity, inhibitor, absorbance | – | 6.99
NCCCC[C@H](NC(=O)[C@@H]1CCCN1C(=O)[C@@H]1CSSC[C@H](NC(=O)CNC(=O)CNC(=O)CN)C(=O)N[C@@H](Cc2ccc(O)cc2)C(=O)N[C@@H](Cc2ccccc2)C(=O)N[C@@H](CCC(N)=O)C(=O)N[C@@H](CC(N)=O)C(=O)N1)C(=O)NCC(N)=O | AVPR1A | ligand displacement, radioligand | cell membranes | 1.7
C/C=C1\NC(=O)[C@H](C)NC(=O)[C@@H](NC(=O)[C@@H](Cc2ccc(O)cc2)NC(=O)[C@@H](NC(=O)/C(C)=C/C)C(C)C)[C@@H](C)OC(=O)[C@H](CCc2ccc(O)cc2)NC(=O)[C@@H](CCC(=O)O)NC1=O | CELA1 | enzyme activity, inhibitor, absorbance | – | 2.14
C[C@@H]1COCCN1c1nc(-c2cnc(N)nc2C(F)F)nc(N2CCOCC2)n1 | PIK3CA | ligand displacement, TR-FRET | – | 0.0261
CCNC(=O)[C@H](CCCNC(=N)CF)NC(=O)c1ccccc1 | Protein-arginine deiminase type-1 (PADI1, Homo sapiens, UniProt Q9ULC6) | enzyme activity, inhibitor | – | 40
COc1cccc(/C=C2\SC(=S)NC2=O)c1OCc1ccccc1 | PIK3CA | enzyme activity, inhibitor, radiometric | – | > 100
COC(C)(C)C#Cc1ccc2[nH]c3c(c2c1)-c1nc(N)ncc1CCC3 | PIKFYVE | enzyme activity, inhibitor, ADP detection | – | 0.0062
Nc1ncc(-c2nc(N3CCOCC3)nc(N3[C@@H]4CC[C@H]3COC4)n2)c(C(F)F)n1 | PIK3CA | ligand displacement, TR-FRET | – | 0.033
Cc1ccc(C(C)C)cc1NC(=O)COC(=O)/C=C/c1ccccc1 | CELA1 | enzyme activity, inhibitor, absorbance | – | 5.01
O=C1NC(=S)S/C1=C\c1ccc(C(=O)O)cc1 | PIK3CA | enzyme activity, inhibitor, radiometric | – | > 100
COC(=O)C1=C(C)NC(C)=C(C(=O)OC)C1c1ccccc1[N+](=O)[O-] | Glycogen synthase kinase-3 beta (GSK3B, Homo sapiens, UniProt P49841) | enzyme activity, inhibitor, ADP detection | – | 27.6
CN1CCN(c2ccc(Nc3ncc4cc(C#N)c(=O)n(C5CCCC5)c4n3)cc2)CC1 | Dual specificity tyrosine-phosphorylation-regulated kinase 2 (DYRK2, Homo sapiens, UniProt Q92630) | enzyme activity, inhibitor | – | 30.6
CCN(CC)c1ccc(/C=C2\SC(=S)NC2=O)c(O)c1 | PIK3CA | enzyme activity, inhibitor, radiometric | – | 64
NC(=O)c1ccc[n+]([C@@H]2O[C@H](COP(=O)([O-])OP(=O)(O)OC[C@H]3O[C@@H](n4cnc5c(N)ncnc54)[C@H](O)[C@@H]3O)[C@@H](O)[C@H]2O)c1 | Protein mono-ADP-ribosyltransferase PARP15 (PARP15, Homo sapiens, UniProt Q460N3) | enzyme activity, inhibitor | – | 637
CCC(C)(O)C#Cc1ccc2[nH]c3c(c2c1)-c1nc(N)ncc1CCC3 (centres unmarked) | PIKFYVE | enzyme activity, inhibitor, ADP detection | – | 0.0019
Cc1ccc(C(=O)Nc2ccc(Oc3cc4cnn(C)c4cc3-c3cn[nH]c3)c(F)c2)c(=O)n1-c1ccc(F)cc1 | Vascular endothelial growth factor receptor 2 (KDR, Homo sapiens, UniProt P35968) | enzyme activity, inhibitor, radiometric | – | 0.053

Compound | target | assay | conditions | IC50 [µM]
CCCCN1/C(=C/C=C/c2sc3ccc(Br)cc3[n+]2CCCC)Sc2ccc(Br)cc21 | Protein arginine N-methyltransferase 8 (PRMT8, Homo sapiens, UniProt Q9NR22) | enzyme activity, inhibitor, radiometric | – | 3.53
CN(C)CC#Cc1ccc2[nH]c3c(c2c1)-c1nc(N)ncc1CCC3 | MAP2K1 | enzyme activity, inhibitor, radiometric | – | > 10
C[C@H](CS)C(=O)N1CCC[C@H]1C(=O)O | Beta-lactamase L1 (Stenotrophomonas maltophilia, UniProt P52700) | enzyme activity, inhibitor | – | 73.7
CSc1ccc(/C=C2/C(C)=C(CC(=O)O)c3cc(F)ccc32)cc1 | PDE9A | enzyme activity, inhibitor | – | > 100
CCOC(F)(F)c1nnc2cnc(-c3cnc(OCC(F)(F)F)c(F)c3)cn12 | Sodium channel protein type 2 subunit alpha (Scn2a, Rattus norvegicus, UniProt P04775) | ion current, inhibitor, patch clamp | – | 0.179
CC(C)C[C@H](NC(=O)[C@H](C)NC(=O)[C@H](CCCCN)NC(=O)[C@H](CCCCN)NC(=O)[C@@H](N)CCCCN)C(=O)N[C@@H](CC(N)=O)C(=O)N[C@@H](CCCNC(=N)N)C(=O)N[C@@H](CCC(N)=O)C(=O)N[C@@H](CC(C)C)C(=O)NCC(=O)N[C@H](C(=O)N[C@@H](C)C(=O)N[C@@H](C)C(N)=O)C(C)C | MAP kinase-activated protein kinase 2 (MAPKAPK2, Homo sapiens, UniProt P49137) | enzyme activity, inhibitor, radiometric | – | 31
O=C1NC(=S)S/C1=C\c1ccc(-c2ccccn2)cc1 | PIK3CA | enzyme activity, inhibitor, radiometric | – | > 100
COc1cc(C[C@H]2C(=O)OC[C@@H]2Cc2ccc(OC)c(OC)c2)ccc1O | PDE9A | enzyme activity, inhibitor | – | > 20
CC(C)(C)n1nc(-c2ccc3nc(OC4CC4)ccc3c2)c(C(N)=O)c1N | MAP2K1 | cell-free assay | – | 2.38
O=C(O)CCc1ccc(O)c(CN(CCN(CC(=O)O)Cc2cc(CCC(=O)NCCCCCC(=O)NCCCC[C@H](NC(=O)N[C@@H](CCC(=O)O)C(=O)O)C(=O)O)ccc2O)CC(=O)O)c1 | Glutamate carboxypeptidase 2 (FOLH1, Homo sapiens, UniProt Q04609) | ligand displacement, radioligand | – | 0.0243
CCn1c(-c2nc3ccc(C(=O)N4CCCC(N)C4)cc3n2C)cc2ccccc21 (centres unmarked) | AVPR1A | calcium signal, antagonist, fluorescence | – | > 50.1
O=C(Nc1c[nH]nc1C(=O)NC1CCNCC1)c1cc(F)cc(F)c1 | Cyclin-dependent kinase 16 (CDK16, Homo sapiens, UniProt Q00536) | target engagement in cells, BRET | – | 1.9
CC1=C(C#N)[C@@H](c2ccc(C#N)cc2S(C)(=O)=O)N(C)C(=O)N1c1cccc(C(F)(F)F)c1 | CELA1 | enzyme activity, inhibitor | – | > 30
NC(=O)c1ccc(Oc2ccc(C(N)=O)cc2)cc1 | Protein mono-ADP-ribosyltransferase PARP11 (PARP11, Homo sapiens, UniProt Q9NR21) | enzyme activity, inhibitor | – | 0.93
O=C1NC(=S)S/C1=C\c1cc([N+](=O)[O-])ccc1O | PIK3CA | enzyme activity, inhibitor, radiometric | – | 23
Cc1ccc(C(C)C)cc1NC(=O)COC(=O)c1ccc(O)c(O)c1 | CELA1 | enzyme activity, inhibitor, absorbance | – | 24.3
C=CC(=O)Nc1cc(Nc2nccc(Nc3cc(Cl)c(F)cc3C(C)(C)O)n2)c(OC)cc1N1CC[C@@H](N(C)C)C1 | PTK6 | enzyme activity, inhibitor | with preincubation | 0.529
Cc1ccc(C(C)C)cc1NC(=O)COC(=O)/C=C/c1ccccc1O | CELA1 | enzyme activity, inhibitor, absorbance | – | 13.3
CC1(C)CC(=O)c2cc(-c3nc(-c4ccc(Cl)cc4)cs3)c(=O)n(-c3ccccc3C(F)(F)F)c2C1 | Isocitrate dehydrogenase [NADP] cytoplasmic (IDH1, Homo sapiens, UniProt O75874, R132C) | enzyme activity, inhibitor | – | 0.2
COc1ccc([N+](=O)[O-])cc1/C=C1\SC(=S)NC1=O | PIK3CA | enzyme activity, inhibitor, radiometric | – | 28
COc1cc(O)c(CC=C(C)C)c(O)c1C(=O)/C=C/c1ccc(O)cc1 | CYP1A1 | enzyme activity, inhibitor, fluorescence | 15 min, pH 7.4 | 0.28
CC(C)(C#Cc1ccc2[nH]c3c(c2c1)-c1nc(N)ncc1CCC3)NS(C)(=O)=O | PIKFYVE | enzyme activity, inhibitor, ADP detection | – | 0.14
CCCCC1CCCc2c1[nH]c(=O)c(C#N)c2-c1ccc(C)cc1 (centres unmarked) | PDE9A | enzyme activity, inhibitor, radiometric | – | 0.0612
CC(C)(O)CC#Cc1ccc2[nH]c3c(c2c1)-c1nc(N)ncc1CCC3 | PIKFYVE | target engagement in cells, BRET | – | 0.29
COc1ccc(S(=O)(=O)ON=C2C=C(C)C(=O)C(C)=C2)cc1 | Histone acetyltransferase KAT6B (Homo sapiens, UniProt Q8WYB5) | enzyme activity, inhibitor, radiometric | – | > 100
